# In ChEMBL document CHEMBL1124947, “Cationic antiprotozoal drugs. Trypanocidal activity of 2-(4'-formylphenyl)imidazo[1,2-a]pyridinium guanylhydrazones and related derivatives of quaternary heteroaromatic compounds” (J Med Chem, 1990):
# Experiments:
# Format in all cases: functional
# Mus musculus [1] = assay: Trypanocidal Activity at I.C.E. value 0.65 when administered subcutaneously.
# Procedure, shortened: (§1)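 Mice, in groups of five per dose, were given a standard inoculum of blood-stage T. rhodesiense that is lethal to all untreated controls, then dosed subcutaneously. Usually 11 dose levels were used (2^n × 0.42 mg/kg).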
# Mus musculus [2] = assay: Trypanocidal Activity at I.C.E. value 0.17 when administered subcutaneously.
# [3] = tested on: Trypanosoma brucei rhodesiense; assay: In Vitro measurement of inhibition of thymidine uptake in cell culture of Trypanosoma rhodesiense; conditions: read-out: ID50 (the source's name)
# Procedure, shortened: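 Parasites harvested from infected rats and incubated 3 h across a drug concentration series, usually 0.1–100 µg/mL. Incorporation of radiolabeled thymidine measured. ID50 is the concentration (µg/mL) producing 50% inhibition.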
# [4] = tested on: Trypanosoma brucei rhodesiense; assay: In Vitro measurement of inhibition of leucine uptake in cell culture of Trypanosoma rhodesiense; conditions: read-out: ID50 (the source's name)
# Procedure, shortened: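 Trypanosomes harvested from infected rats, cultured 3 h with several concentrations of drug, usually 0.1–100 µg/mL. Radiolabeled L-leucine uptake measured. ID50 is the concentration in µg/mL giving 50% inhibition of incorporation.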
# Mus musculus [5] = assay: Trypanocidal Activity at I.C.E. value 0.29 when administered subcutaneously.
# Procedure, shortened: (§2)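 Blood-stage T. rhodesiense infection came from a standard inoculum lethal to all untreated mice. Drug was given by subcutaneous injection to groups of five mice. Survival beyond 30 days counted as cure. […] Sub-curative doses scored 0, and data were normalized at each dose.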
# Mus musculus [6] = assay: Trypanocidal Activity at I.C.E. value 0.67 when administered subcutaneously.; procedure, shortened: as §1
# Mus musculus [7] = assay: Trypanocidal Activity at I.C.E. value 0.44 when administered subcutaneously.; procedure, shortened: as §2
# Mus musculus [8] = assay: Trypanocidal Activity at I.C.E. value 0.47 when administered subcutaneously.; procedure, shortened: as §2
# Mus musculus [9] = assay: Trypanocidal Activity at I.C.E. value 0.57 when administered subcutaneously.; procedure, shortened: as §1
smiles,measurement,setting,value
Br.Cc1ccc2n(c1)cc(/C=C/c1ccc(/C=N/NC(=N)N)cc1)[n+]2C.[Br-],CD50,Mus musculus [1],0.8 mg/kg
Cc1ccc(S(=O)(=O)N/N=C/c2ccc(-c3cn4ccccc4[n+]3C)cc2)cc1.[Br-],CD50,Mus musculus [2],53 mg/kg
Br.C[n+]1c(-c2ccc(/C=N/NC(=N)N)cc2)c([N+](=O)[O-])n2ccccc21.[Br-],IC50,[3],2.7 µg/mL
same,IC50,[4],1.7 µg/mL
same,CD50,Mus musculus [5],3.3 mg/kg
Br.CCNC(=N)N/N=C/c1ccc(OCc2cn3cc(C)ccc3[n+]2C)cc1.[Br-],CD50,Mus musculus [6],0.4 mg/kg
Cc1ccc2n(c1)cc(-c1ccc(/C=N/Nc3nc(N)nc(N)n3)cc1)[n+]2C.[I-],IC50,[3],0.3 µg/mL
same,IC50,[4],> 10 µg/mL
Br.CSC(=N)N/N=C/c1ccc(OCc2cn3ccccc3[n+]2C)cc1.[Br-],IC50,[3],4.6 µg/mL
same,CD50,Mus musculus [7],26 mg/kg
same,IC50,[4],3.3 µg/mL
Br.C[n+]1c(-c2ccc(/C=N/NC(=N)N3CCCCC3)cc2)cn2ccccc21.[Br-],CD50,Mus musculus [7],0.8 mg/kg
C[n+]1c(-c2ccc(/C=N/Nc3cc(N)[nH]n3)cc2)cn2ccccc21.[Br-],CD50,Mus musculus [5],13 mg/kg
Br.C=CCNC(=N)N/N=C/c1ccc(-c2cn3ccccc3[n+]2C)cc1.[Br-],CD50,Mus musculus [1],0.2 mg/kg
Br.COc1ccc2n(c1)cc(-c1ccc(/C=N/NC(=N)SC)cc1)[n+]2C.[Br-],CD50,Mus musculus [8],13 mg/kg
C[n+]1c(COc2ccc(/C=N/Nc3nc[nH]n3)cc2)cn2ccccc21.[Br-],IC50,[3],0.5 µg/mL
same,IC50,[4],> 10 µg/mL
Cc1ccc(S(=O)(=O)[O-])cc1.Cc1cccc2n1cc(-c1ccc(COc3ccc(/C=N/NC(=O)c4ccc(N)cc4)cc3)cc1)[n+]2C,CD50,Mus musculus [7],13 mg/kg
Br.C[n+]1c(-c2ccc(/C=N/NC3=NCCN3)cc2)cn2ccsc21.[Br-],IC50,[3],0.6 µg/mL
same,CD50,Mus musculus [7],0.8 mg/kg
same,IC50,[4],0.8 µg/mL
Br.CCS(=O)(=O)c1ccc2n(c1)cc(-c1ccc(/C=N/NC(=N)N)cc1)[n+]2C.[Br-],CD50,Mus musculus [6],0.8 mg/kg
Br.Cn1cc[n+](C)c1/C=C/c1ccc(/C=N/NC(=N)NO)cc1.[Br-],CD50,Mus musculus [8],0.8 mg/kg
Br.C[n+]1c(-c2ccc(/C=N/NC3=NCCCN3)cc2)cn2ccsc21.[Br-],CD50,Mus musculus [8],0.2 mg/kg
C[n+]1c(COc2ccc(/C=N/NC(=N)N)cc2)cn2cc(C(F)(F)F)ccc21.Cc1ccc(S(=O)(=O)O)cc1.Cc1ccc(S(=O)(=O)[O-])cc1,CD50,Mus musculus [6],6.6 mg/kg
Br.Cc1c(-c2ccc(/C=N/NC(=N)N3CCCC3)cc2)[n+](C)c2ccccn12.[Br-],CD50,Mus musculus [8],0.2 mg/kg
Br.C[n+]1c(COc2ccc(/C=N/NC(=N)N)cc2)cn2ccccc21.[Br-],IC50,[3],0.8 µg/mL
same,IC50,[4],0.9 µg/mL
same,CD50,Mus musculus [8],0.1 mg/kg
Br.C[n+]1c(-c2ccc(/C=N/NC3=NCCN3)cc2)cn2c1CCCC2.[Br-],CD50,Mus musculus [7],0.4 mg/kg
Br.Cc1ccc2n(c1)cc(-c1ccc(/C=N/NC(=N)N3CCOCC3)cc1)[n+]2C.[Br-],CD50,Mus musculus [8],0.8 mg/kg
Br.C[n+]1c(-c2ccc(/C=N/NC3=NCCN3)cc2)c(Br)n2ccccc21.[Br-],CD50,Mus musculus [2],3.3 mg/kg
same,IC50,[3],0.7 µg/mL
same,IC50,[4],0.7 µg/mL
C[n+]1c(-c2ccc(C(=N)NO)cc2)cn2ccccc21.[Cl-],CD50,Mus musculus [5],53 mg/kg
Cc1ccc(S(=O)(=O)O)cc1.Cc1ccc(S(=O)(=O)[O-])cc1.Cc1cccc2n1cc(/C=N/NC(=N)NO)[n+]2C,CD50,Mus musculus [2],106 mg/kg
Br.C[n+]1c(COc2ccc(/C=N/NC(=N)NO)cc2)cn2ccccc21.[Br-],CD50,Mus musculus [9],0.4 mg/kg
C[n+]1c(-c2ccc(/C=N/NC(=N)N)cc2)cn2ccsc21.Cc1ccc(S(=O)(=O)O)cc1.Cc1ccc(S(=O)(=O)[O-])cc1,IC50,[3],1.4 µg/mL
same,CD50,Mus musculus [1],0.4 mg/kg
same,IC50,[4],1.3 µg/mL
CC(=O)Nc1ccc(-c2cn3ccc4ccccc4c3[n+]2C)cc1.[Br-],CD50,Mus musculus [2],212 mg/kg
same,IC50,[3],3.2 µg/mL
same,IC50,[4],5.2 µg/mL
Br.CC/N=C(\NCC)N/N=C/c1ccc(/C=C/c2cn3c(C)cccc3[n+]2C)cc1.[Br-],CD50,Mus musculus [1],0.4 mg/kg
C[n+]1c(-c2ccc(/C=N/NC(=O)c3ccc(N)cc3)cc2)cn2ccccc21.Cc1ccc(S(=O)(=O)[O-])cc1,CD50,Mus musculus [9],0.8 mg/kg
